Data from ChEMBL document CHEMBL1129672, “Ionophore properties of monensin derivatives studied on human erythrocytes by 23Na NMR and K+ and H+ potentiometry: relationship with antimicrobial and antimalarial activities” (J Med Chem, 1996).
In brackets after ≈: the same amount, converted by molar mass.

Key:
Bacillus cereus = assay: Minimum Inhibitory concentration against Bacillus cereus ATCC 14579; format: functional
Method in brief: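 Broth dilution in Mueller-Hinton broth pH 7.4, 24 h incubation at 27 °C. Ionophores diluted in DMSO across 18 tubes, 100 ug/mL down to 1.56 ng/mL.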

Plasmodium falciparum = assay: In vitro inhibitory activity against Plasmodium falciparum; format: functional, organism-based
Method in brief: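 Nigerian strain kept in human erythrocytes, 7% hematocrit, RPMI 1640 + 25 mM Hepes pH 7.4 + 10% AB+ serum, 37 °C, candle jar. Drugs from DMSO stocks (final solvent ≤0.25%), 1–2% hematocrit, 0.3–0.8% parasitemia, 48 h, then [3H]hypoxanthine 12–18 h. Filter-bound counts as % of drug-free control; IC50 from log dose plot, ≥2 experiments in triplicate.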

Row | Compound | MIC (Bacillus cereus) [µg/mL] | IC50 (Plasmodium falciparum) [µg/mL]
1 | C[C@@H]1C[C@H](C)[C@@H](C)O[C@@]1(O)COC(=O)Nc1ccc(Cl)cc1 | 0.05 (≈ 0.153 µM) | 0.00125 (≈ 0.00381 µM)
2 | Cc1ccc(S(=O)(=O)OC[C@]2(O)O[C@H](C)[C@@H](C)C[C@H]2C)cc1 | 0.78 (≈ 2.37 µM) | 0.00125 (≈ 0.00381 µM)
3 | C[C@@H]1C[C@H](C)[C@@H](C)O[C@@]1(O)COC(=O)c1cccs1 | 0.02 (≈ 0.0703 µM) | 0.0027 (≈ 0.00949 µM)
4 | C[C@@H]1C[C@H](C)[C@@H](C)OC1O (stereo partly specified) | 0.39 (≈ 2.7 µM) | 0.0119 (≈ 0.0827 µM)
5 | C[C@@H]1C[C@H](C)[C@@H](C)O[C@@]12COC(c1ccccc1)O2 (stereo partly specified) | 6.25 (≈ 23.8 µM) | 0.75 (≈ 2.86 µM)
6 | C[C@@H]1C[C@H](C)[C@@H](C)O[C@@]1(O)CO | 1.56 (≈ 8.95 µM) | 0.00165 (≈ 0.00947 µM)
7 | C[C@@H]1C[C@H](C)[C@@H](C)O[C@@]12COC(=O)O2 | 1.56 (≈ 7.79 µM) | 0.00075 (≈ 0.00375 µM)
8 | C[C@H](C[C@H](C)[C@@H](C)O)[C@H](O)CO | > 50 | 5.25 (≈ 29.8 µM)
